Only some compounds are listed: those with a hit (about 1.6% of all), similar ones and a draw of the others.
PKA-R1A activ: activates the PKA-R1A holoenzyme complex; P00514+P68181; PKA-R1A dissociation, Cy5-IP20 fluorescence polarization; scaled: DMSO 0%, 113 µM cGMP 100%; activation, % at 11.4 µM; actives 0.083% (n = 340,000); AID 504707;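 active means percent activation above the mean of all tested compounds plus 3 SD, cut at about 19% in these data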;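 further: higher means more PKAc released from R1A so a rise in polarization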
PKA-R2B activ: activates the human PKA-R2B holoenzyme complex. actives 0.079% (n = 340,000). PKA-R2B holoenzyme dissociation, Cy5-IP20 fluorescence polarization; R2B truncated from residue 108, S112A mutant; 0% DMSO only, 100% 113 µM cGMP. activation, % at 11.4 µM;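 active means activation above a cutoff set at the mean over all compounds plus 3 SD, cut at about 18% in these data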;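 further: higher means more holoenzyme dissociation and a rise in polarization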
Target sequence (P31323 whole entry, looked up, other chains not shown, the tested form may be a part): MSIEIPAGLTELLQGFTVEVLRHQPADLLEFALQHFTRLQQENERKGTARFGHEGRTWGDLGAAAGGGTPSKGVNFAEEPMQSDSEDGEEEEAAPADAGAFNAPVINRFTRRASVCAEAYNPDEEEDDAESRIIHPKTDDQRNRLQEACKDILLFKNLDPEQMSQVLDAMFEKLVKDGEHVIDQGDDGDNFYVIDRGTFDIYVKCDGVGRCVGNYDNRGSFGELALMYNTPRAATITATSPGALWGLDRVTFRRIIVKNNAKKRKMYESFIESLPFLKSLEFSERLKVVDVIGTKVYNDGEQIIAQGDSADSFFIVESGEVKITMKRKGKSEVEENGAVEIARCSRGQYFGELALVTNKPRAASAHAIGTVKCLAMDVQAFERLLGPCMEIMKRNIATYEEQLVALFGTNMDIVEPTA
PG9 binder: binds the HIV-1 gp120 antibody PG9; inhibition, % at 6.7 µM; AID 624416; actives 0.43% (n = 360,000); TR-FRET gp120-PG9 antibody binding; in the data active means inhibition above about 8.5%
NR2E3 ag-1: agonists of human NR2E3 nuclear receptor | inhibition of corepressor binding, % at 3.98 µM | actives 0.35% (n = 360,000) | Q9Y5X4 | CHO-S Gal4-NCOR/VP16-NR2E3 two-hybrid, luciferase | AID 602229;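 active means inhibition above the mean of all tested compounds plus 3 SD, cut at about 70% in these data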;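 further: 0% = DMSO with NR2E3 transfected cells and 100% = cells lacking NR2E3 construct; higher means lower luciferase signal from less NR2E3 corepressor binding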
Rev-erbA mod: modulates human Rev-erb alpha binding to DNA; Rev-erbα–FITC-DNA binding, fluorescence polarization, 90 min; activity, % at 10 µM; actives 0.79% (n = 370,000); AID 1259318;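 active means activity above about 14%, limit read from the data; passing the limit was not always enough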;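 further: 0% = DMSO wells with 35 nM protein and 100% = DMSO wells with 750 nM protein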
NR2E3 ag-2: activates human photoreceptor nuclear receptor NR2E3; Q9Y5X4; GST-NR2E3/biotin-RetCOR TR-FRET, 1536-well; inhibition of corepressor binding, % at 4.78 µM; actives 0.12% (n = 320,000); AID 2300;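 active means percent inhibition above the cutoff of mean plus 3 SD of all tested compounds, set per screening campaign, cut at about 20% in these data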;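 further: 0% = DMSO wells and 100% = biotin wells as full block of FRET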
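System: GST-tagged NR2E3 plus biotinylated RetCOR corepressor; Buffer or medium: pH 7.5 Tris-based buffer; Probe or stimulus: RetCOR corepressor, biotinylated, 7 nM; Doses: compound at 4.8 µM, single dose; Schedule: 5 h incubation at 4 °C; Technique: time-resolved FRET; Evaluation: percent inhibition of TR-FRET ratio; Replication: one well per compound, singlicate testing.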
NR2E3 ag conf: NR2E3 agonism confirmed in two-hybrid assay | shares compounds with NR2E3 ag-1 | CHO-S mammalian two-hybrid NR2E3-NCOR, luciferase luminescence | inhibition, % at 3.98 µM | actives 51% (n = 2,300) | AID 624378;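 active means average inhibition above a cutoff equal to the mean inhibition of all tested compounds plus one SD, cut at about 70% in these data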;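 further: 0% = DMSO in NR2E3 cells and 100% = DMSO in cells lacking NR2E3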
GAL4-VP16 luc: reduces GAL4-VP16 reporter signal in NR2E3 counterscreen; shares compounds with NR2E3 ag-1; actives 29% (n = 2,300); CHO-S GAL4-VP16 luciferase reporter, luminescence; inhibition, % at 3.98 µM; AID 624379;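 active means mean inhibition above a cutoff equal to the average over all tested compounds plus one standard deviation, cut at about 70% in these data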;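 further: luciferase from a UAS reporter driven by GAL4-VP16 transactivation; 0% = DMSO with VP16-transfected cells and 100% = DMSO with cells lacking VP16; higher means less reporter light so more repression of VP16 activity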
* marks the source's active call; other numbers are inactive results; . = no result shown.

SMILES	PKA-R1A activ	PKA-R2B activ	PG9 binder	NR2E3 ag-1	Rev-erbA mod	NR2E3 ag-2	NR2E3 ag conf	GAL4-VP16 luc
CC(C)(C)c1ccc(C(=O)O/N=C(\N)c2ccccn2)cc1	-4	-3	2	106*	-2	6	89*	76*
CC(C)(C)NC(=O)CN(C(=O)C1(C)CC(=O)N=C2C=CC=CN21)C1CCCC1 (configuration not stated)	0	3	2	23	2	2	.	.
CC1CN(C(=S)Nc2ccc(F)cc2F)CC(C)O1 (configuration not stated)	18	-7	-2	-4	2	3	.	.
COC(=O)[C@]12C[C@H](CC(=O)NCc3ccccc3)C(=O)N(Cc3cccc4ccccc34)C1=C[C@H](C(C)(C)C)O[C@@H]2C	.	.	.	.	-1	.	.	.
CC(=O)N1c2ccc(S(=O)(=O)NCC3CCC(C(=O)Nc4cc(C)ccn4)CC3)cc2CC1C (configuration not stated)	-4	-12	-1	48	1	1	52	40
CCCCS(=O)(=O)N[C@@H](Cc1ccc(OCCCCC2CCNCC2)cc1)C(=O)O	.	.	.	.	-4	.	.	.
COC(=O)c1cc2occc2n1CC(=O)Nc1cc(OC)cc(OC)c1	-14	8	1	6	1	1	.	.
CCOC(=O)N1CCC(NC(=O)C2CCCN(Cc3nc(-c4cccc(Cl)c4)oc3C)C2)CC1 (configuration not stated)	-9	-2	0	84*	-1	0	88*	65
Cc1ccc(/C=C2\SC(=S)N(CCCC(=O)NNC(=O)c3ccccc3O)C2=O)cc1	1	-6	0	69	0	0	67	73*
Cc1cc(=O)[nH]c(SCc2cccc3ccccc23)n1	-3	-1	-2	71*	2	-2	80*	57
Cc1ccc(/C=C2/SC(=S)N(CCCC(=O)Nc3ccc(O)cc3)C2=O)cc1	-13	-6	-1	88*	-3	.	41	90*
CCN(CC)c1nc(-c2ccccn2)nc(-c2ccccc2)c1C#N	-8	-19	0	83*	0	5	47	39
COc1cnc(-c2ccccn2)nc1Oc1c(C)cccc1C	2	-7	-1	57	7	0	28	-6
Brc1ccc(-c2nnc3c4ccccc4nc(N4CCOCC4)n23)cc1	1	8	1	80*	-1	0	15	-21
CC(C)c1ccc(NC(=O)O[C@H]2CC[C@@]34CCCN3C(=O)CCC[C@H]4[C@H]2C)cc1	.	.	.	.	-1	.	.	.
CC(C)C[C@H]1COc2cccc(F)c2S(=O)(=O)N1C	.	.	.	.	0	.	.	.
CCC(=O)N1c2ccc(S(=O)(=O)NCCc3ccc(C)cc3)cc2CC1C (configuration not stated)	-15	-10	0	27	-5	2	.	.
Cc1nc(NC2CCCC2)c2nnn(Cc3ccccc3)c2n1	.	.	.	.	0	.	.	.
Cc1nc2ccccc2c(N)c1C(=O)/C=C/c1ccccc1	-2	-7	-1	51	5	0	-3	17
COCCNC(=O)c1ccc2c(=O)n(CCCN3CCCC3=O)c(=S)[nH]c2c1	-1	-7	-2	-3	2	-2	.	.
CCCCCCCCN1C(=O)[C@@H](CC(=O)N2CCSCC2)C[C@@]2(C(=O)OC)C1=C[C@H](C(C)C)O[C@@H]2C1CC1	.	.	.	.	-2	.	.	.
CCc1ccc(-c2nc(CSCC(=O)NC3CC3)c(C)o2)cc1	1	-10	0	111*	-3	2	98*	97*
CCN(CC)S(=O)(=O)c1ccc(Oc2ccccc2)c(N)c1	-6	-4	0	18	-4	-5	.	.
COc1ccc(NS(=O)(=O)c2ccc3oc(SC)nc3c2)cc1	2	-11	0	74*	-1	0	53	56
OC1OC2COC(c3ccccc3)OC2C(O)C1O (configuration not stated)	.	.	1	.	-1	.	.	.

High-throughput results deposited in PubChem by several laboratories.
